Assay [1] has as its system THP-1. Kind of assay: Inhibition of IFN mediated immune response in human THP1 cells assessed as inhibition of G3-YSD-induced cGAS signalling pathway at 20 uM incubated for 16 hrs by luciferase assay. It counts as functional, cell-based. The method in brief: (§1)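 THP1-Dual monocytes carrying Lucia luciferase and SEAP reporters were stimulated with 3p-hpRNA (RIG-I agonist) or Y-form dsDNA G3-YSD (cGAS agonist), with or without compound. Secreted Lucia luciferase luminescence was measured as the type I IFN read-out. Mean ± s.d., n = 3 independent experiments.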

The target of the next assay is T1, Toll-like receptor 8 (Homo sapiens, UniProt Q9NR97).
T1 sequence (Q9NR97 whole entry): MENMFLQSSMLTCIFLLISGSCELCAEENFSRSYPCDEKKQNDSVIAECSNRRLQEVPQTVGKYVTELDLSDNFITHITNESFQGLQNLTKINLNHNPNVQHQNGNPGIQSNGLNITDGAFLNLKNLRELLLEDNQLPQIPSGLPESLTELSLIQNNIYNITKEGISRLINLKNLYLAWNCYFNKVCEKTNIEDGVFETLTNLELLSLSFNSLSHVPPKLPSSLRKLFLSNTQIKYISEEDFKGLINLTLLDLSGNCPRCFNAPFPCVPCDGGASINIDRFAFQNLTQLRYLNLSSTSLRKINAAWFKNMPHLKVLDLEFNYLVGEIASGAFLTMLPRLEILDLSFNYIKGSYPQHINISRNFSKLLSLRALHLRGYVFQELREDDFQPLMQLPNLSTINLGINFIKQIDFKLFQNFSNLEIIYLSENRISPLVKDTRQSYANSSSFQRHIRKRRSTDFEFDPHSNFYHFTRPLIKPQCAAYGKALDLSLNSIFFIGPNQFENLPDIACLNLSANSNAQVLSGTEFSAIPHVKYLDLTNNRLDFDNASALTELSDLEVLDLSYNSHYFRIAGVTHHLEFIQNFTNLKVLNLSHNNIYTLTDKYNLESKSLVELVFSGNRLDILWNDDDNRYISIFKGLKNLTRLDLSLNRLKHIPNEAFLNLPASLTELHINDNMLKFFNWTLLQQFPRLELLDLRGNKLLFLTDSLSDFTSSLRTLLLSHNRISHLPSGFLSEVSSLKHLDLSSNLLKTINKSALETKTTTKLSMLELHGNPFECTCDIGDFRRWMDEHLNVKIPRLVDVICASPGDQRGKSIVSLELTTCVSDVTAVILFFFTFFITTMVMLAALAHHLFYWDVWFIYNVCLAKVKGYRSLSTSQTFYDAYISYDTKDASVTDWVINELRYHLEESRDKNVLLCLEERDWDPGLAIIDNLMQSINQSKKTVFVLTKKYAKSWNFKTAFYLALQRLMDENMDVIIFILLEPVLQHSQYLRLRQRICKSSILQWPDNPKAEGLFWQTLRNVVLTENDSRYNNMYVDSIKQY
Kind of assay: Inhibition of human TLR8 expressed in HEK293 cells assessed as reduction in ssRNA-induced NFkappaB production incubated for 16 hrs by quanti-blue SEAP assay. It counts as cell-based. The method in brief: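 HEK 293 hTLR8 SEAP reporter cells were stimulated with ssRNA (ssRNA-Lyo-40) and incubated with compound for 16 h. Data were normalized as (raw − untreated)/(ligand + solvent − untreated), with ligand + solvent set as 100%. Mean ± s.d., n = 3 independent experiments.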

In assay [2] the target is Toll-like receptor 7 (Mus musculus) (UniProt P58681). Put plainly: Inhibition of endogenous mouse TLR7 in mouse RAW264.7 cells assessed as resiquimod-induced NO production at < 5 uM incubated for 18 to 24 hrs.
Chain of Toll-like receptor 7 (Mus musculus) (P58681 whole entry, looked up): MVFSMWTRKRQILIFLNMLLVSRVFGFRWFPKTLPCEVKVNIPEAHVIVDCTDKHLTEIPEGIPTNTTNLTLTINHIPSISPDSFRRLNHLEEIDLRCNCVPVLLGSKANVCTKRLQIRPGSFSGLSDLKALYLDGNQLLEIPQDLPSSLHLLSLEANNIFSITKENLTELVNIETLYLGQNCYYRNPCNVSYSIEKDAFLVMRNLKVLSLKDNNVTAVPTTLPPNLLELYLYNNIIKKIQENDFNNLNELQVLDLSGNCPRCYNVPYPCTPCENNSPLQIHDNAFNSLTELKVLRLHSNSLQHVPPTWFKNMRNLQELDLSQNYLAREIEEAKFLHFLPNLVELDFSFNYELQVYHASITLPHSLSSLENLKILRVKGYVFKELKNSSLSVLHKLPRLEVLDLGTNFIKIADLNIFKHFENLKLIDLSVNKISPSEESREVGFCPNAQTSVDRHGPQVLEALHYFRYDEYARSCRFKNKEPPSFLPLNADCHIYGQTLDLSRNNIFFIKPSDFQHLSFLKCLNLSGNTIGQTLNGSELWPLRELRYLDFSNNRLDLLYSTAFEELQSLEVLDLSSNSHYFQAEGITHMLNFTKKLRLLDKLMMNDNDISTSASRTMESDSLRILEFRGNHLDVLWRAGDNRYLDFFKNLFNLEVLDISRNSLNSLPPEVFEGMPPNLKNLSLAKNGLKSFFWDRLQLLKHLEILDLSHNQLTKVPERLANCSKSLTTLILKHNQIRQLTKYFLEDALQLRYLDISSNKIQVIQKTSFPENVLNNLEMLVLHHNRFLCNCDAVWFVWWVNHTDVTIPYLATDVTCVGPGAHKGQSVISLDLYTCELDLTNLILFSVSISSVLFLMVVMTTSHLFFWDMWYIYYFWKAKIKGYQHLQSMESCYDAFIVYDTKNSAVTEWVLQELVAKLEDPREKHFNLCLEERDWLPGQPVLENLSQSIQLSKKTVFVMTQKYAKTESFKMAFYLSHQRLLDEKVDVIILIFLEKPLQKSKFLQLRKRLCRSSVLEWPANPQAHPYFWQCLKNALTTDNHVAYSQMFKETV
The subject of assay [3] is THP-1. Put plainly: Inhibition of IFN mediated immune response in human THP1 cells assessed as inhibition of G3-YSD-induced cGAS signalling pathway at 5 to 20 uM incubated for 16 hrs by luciferase assay. It counts as functional, cell-based. In outline: as §1
Assay [4] has as its target T2, Toll-like receptor 7 (Homo sapiens) (UniProt Q9NYK1).
T2 sequence (whole entry): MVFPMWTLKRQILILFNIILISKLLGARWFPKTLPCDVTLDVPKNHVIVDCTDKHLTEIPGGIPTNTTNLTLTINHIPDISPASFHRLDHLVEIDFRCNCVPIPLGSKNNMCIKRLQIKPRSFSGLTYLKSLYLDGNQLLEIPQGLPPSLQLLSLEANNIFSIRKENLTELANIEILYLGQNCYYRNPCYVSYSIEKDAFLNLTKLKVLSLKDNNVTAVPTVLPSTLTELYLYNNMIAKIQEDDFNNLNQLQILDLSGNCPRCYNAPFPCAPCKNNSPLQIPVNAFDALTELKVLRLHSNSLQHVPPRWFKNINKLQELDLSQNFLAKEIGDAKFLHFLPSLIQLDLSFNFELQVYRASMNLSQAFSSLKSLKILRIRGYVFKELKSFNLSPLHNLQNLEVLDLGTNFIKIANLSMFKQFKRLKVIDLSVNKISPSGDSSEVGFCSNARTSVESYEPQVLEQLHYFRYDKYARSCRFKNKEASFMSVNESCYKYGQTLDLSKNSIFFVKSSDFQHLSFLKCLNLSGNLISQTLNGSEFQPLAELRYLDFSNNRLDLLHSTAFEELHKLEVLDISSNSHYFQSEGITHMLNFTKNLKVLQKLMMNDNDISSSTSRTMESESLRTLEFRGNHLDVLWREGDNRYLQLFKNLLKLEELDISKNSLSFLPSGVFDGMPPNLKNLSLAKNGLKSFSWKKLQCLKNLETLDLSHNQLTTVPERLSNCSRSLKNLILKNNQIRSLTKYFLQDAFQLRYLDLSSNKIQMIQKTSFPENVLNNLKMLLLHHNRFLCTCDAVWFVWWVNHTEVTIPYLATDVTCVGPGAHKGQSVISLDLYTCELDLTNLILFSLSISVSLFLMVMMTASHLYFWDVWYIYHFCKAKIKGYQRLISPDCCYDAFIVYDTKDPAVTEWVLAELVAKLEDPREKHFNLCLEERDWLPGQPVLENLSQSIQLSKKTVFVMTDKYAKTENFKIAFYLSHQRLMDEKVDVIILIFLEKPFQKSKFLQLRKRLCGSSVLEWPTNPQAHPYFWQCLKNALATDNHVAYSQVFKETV
Put plainly: Inhibition of human TLR7 expressed in HEK293 cells assessed as reduction in R848-induced NFkappaB production incubated for 16 hrs by quanti-blue SEAP assay. Type of assay: cell-based. In outline: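 HEK 293-Blue cells stably expressing hTLR7 or hTLR8 with an inducible SEAP reporter were incubated 16 h with compound under 1 µg/mL R848 stimulation. SEAP was read at 620 nm. Data were normalized to the R848 control, and IC50 was taken from concentration-response curves. […] Mean ± s.d., n = 3 independent experiments.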

Our source for the inhibition and IC50 values is ChEMBL document CHEMBL4354819, “Discovery of Novel Small Molecule Dual Inhibitors Targeting Toll-Like Receptors 7 and 8” (J Med Chem, 2019).

Activity calls are given as the source filed them. No cut-off for these calls is given here.

Consider `O=[N+]([O-])c1c(I)cccc1Oc1ccc(-c2nnco2)cc1`, for which the inhibition result with THP-1 [1] was “Active”. The IC50 at Toll-like receptor 8 amounted to 620 nM. The inhibition entry in assay [2] was “inactive”. On to `O=C(Nc1ccc(Oc2cncc(C(F)(F)F)c2)cc1)c1c(F)cccc1Cl`, for which the inhibition result in the assay on THP-1 [3] was “Active”. As to `O=C(Nc1ccc(Oc2cc(C(F)(F)F)cc(C(F)(F)F)c2)cc1)c1c(F)cccc1Cl`, the inhibition result in assay [4] is “Dose-dependent effect”.
